In one assay the test system is Candida tropicalis. Kind of assay: In vitro antifungal activity against Candida tropicalis 8001 by agar dilution method using Sabouraud Dextrose agar. The class given is functional. Summed up: (§1)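 Agar dilution on Sabouraud Dextrose agar. MIC taken as the lowest concentration that inhibits visible growth.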
For assay [1], the system named is Candida albicans. Kind of assay: In vitro Antifungal activity against Candida albicans FP633 by agar dilution method using Sabouraud Dextrose agar. In kind it is functional. Summed up:
as §1

For assay [2], the system named is Candida albicans. The assay can be described thus: In vitro antifungal activity against Candida albicans FP579 by agar dilution method using Sabouraud Dextrose agar. In kind it is functional. Summed up:
as §1

In a further assay the test system is Candida parapsilosis. The assay can be described thus: In vitro antifungal activity against Candida parapsilosis 15001 by agar dilution method using Sabouraud Dextrose agar. Particulars: Lodderomyces parapsilosis. The class given is functional. In a few lines:
as §1

The test system of assay [3] is Mus musculus. Kind of assay: Compound was evaluated in vivo for antifungal activity and efficacy in disseminated murine candidiasis was determined. The class given is functional.
Assay [4] deals with Meyerozyma guilliermondii. Kind of assay: In vitro antifungal activity against Candida guilliermondii FP587 by agar dilution method using Sabouraud Dextrose agar. In kind it is functional. Summed up: as §1
For assay [5], the species on record is Mus musculus. Kind of assay: Ability to hemolyze ICR mouse RBCs at 1 mg/mL using microtiter red blood cell hemolysis assay.
The subject of assay [6] is Candida albicans. Kind of assay: In vitro antifungal activity against Candida albicans FP633 by agar dilution method using Sabouraud Dextrose agar. The class given is functional. Summed up:
as §1

For assay [7], the system named is Candida albicans. Kind of assay: Compound was evaluated in vivo for antifungal activity and efficacy in disseminated murine candidiasis caused by candida albicans FP633. In kind it is functional.
The mark [8] stands for this setting: Candida tropicalis, read-out: MIC.

Converted amounts (≈) assume the structure as drawn. Numbered stars: 1 amine (or outer) side, 2 acyl side, 3 side chain; on linkers, the order of the positions; unused ones are H or OH. Bridge positions count the residues as written; N and C are the ends. Square brackets hold non-standard residues; d marks the D form. Peptide text beside a SMILES is read from it. Gln(3R-OH) = NC(=O)C[C@@H](O)[C@H](N)C(=O)O; X1 = CCCCCCCCCCCCC[C@H](CC(=O)[*:1])O[*:2]; Pro(3S-OH) = O=C(O)[C@H]1NCC[C@@H]1O; d(aThr) = C[C@@H](O)[C@@H](N)C(=O)O; Hyp = O=C(O)[C@@H]1C[C@@H](O)CN1; Orn = NCCC[C@H](N)C(=O)O

On to `CCCCCCCCCCCCC[C@H](CC(=O)N[C@@H](C(=O)N[C@H](C)C(=O)N[C@@H](Cc1ccc(O)c([N+](=O)[O-])c1)C(=O)N[C@H](C(=O)N1C[C@H](O)C[C@H]1C(=O)N[C@@H](C(=O)N[C@H](C(=O)N1CC[C@H](O)[C@H]1C(=O)N[C@H](C(=O)NCC(=O)N[C@@H](C(N)=O)[C@@H](C)O)[C@H](O)CC(N)=O)[C@@H](C)O)[C@@H](C)O)C(C)C)[C@@H](C)O)OC(=O)[C@@H](C)CCCN`, for which the MIC with Candida tropicalis turned out to be 0.78 µg/mL (≈ 0.489 µM); in the assay with Candida tropicalis (setting [8]), 0.78 µg/mL (≈ 0.489 µM); against Candida albicans [1], 0.39 µg/mL (≈ 0.245 µM); against Candida albicans [2] it was 0.78 µg/mL (≈ 0.489 µM); in the assay with Candida parapsilosis, 0.78 µg/mL (≈ 0.489 µM); in [4], 0.78 µg/mL (≈ 0.489 µM). The molecule further yielded an ED50 in the assay with Mus musculus [3] of 0.45 mg/kg. The Hemolytic activity in the assay listed under Mus musculus [5] is listed as 100%.
Regarding `CCCCCCCCCCCCC[C@@H]1CC(=O)N[C@H]([C@@H](C)O)C(=O)N[C@H](C)C(=O)N[C@@H](Cc2ccc(O)cc2)C(=O)N[C@@H](C(C)C)C(=O)N2C[C@H](O)C[C@H]2C(=O)N[C@H]([C@@H](C)O)C(=O)N[C@@H]([C@@H](C)O)C(=O)N2CC[C@H](O)[C@H]2C(=O)N[C@@H]([C@H](O)CC(N)=O)C(=O)NCC(=O)N[C@H]([C@@H](C)O)C(=O)N[C@@H](CCCN)C(=O)O1` [FR-901469] ([d(aThr)][dA]YV[Hyp][d(aThr)]T[Pro(3S-OH)][Gln(3R-OH)]G[d(aThr)][Orn]; linker N-C via X1), the MIC (in the assay with Candida albicans [6]; against Candida tropicalis; with Candida tropicalis (setting [8]); against Candida albicans [2]; with Candida parapsilosis; in [4]) was 0.39 µg/mL (≈ 0.254 µM) throughout. This molecule registered an ED50 with Candida albicans [7] of 0.88 mg/kg. This molecule also returned a Hemolytic activity in the assay listed under Mus musculus [5] of 100%.
For the molecule `CCCCCCCCCCCCC[C@H](CC(=O)N[C@@H](C(=O)N[C@H](C)C(=O)N[C@@H](Cc1ccc(O)c(NC(=O)CCN)c1)C(=O)N[C@H](C(=O)N1C[C@H](O)C[C@H]1C(=O)N[C@@H](C(=O)N[C@H](C(=O)N1CC[C@H](O)[C@H]1C(=O)N[C@H](C(=O)NCC(=O)N[C@@H](C(N)=O)[C@@H](C)O)[C@H](O)CC(N)=O)[C@@H](C)O)[C@@H](C)O)C(C)C)[C@@H](C)O)OC(=O)[C@@H](C)CCCNC(C)=O.Cl`, the MIC (in the assay with Candida tropicalis; with Candida tropicalis (setting [8]); against Candida albicans [1]; against Candida albicans [2]; against Candida parapsilosis; in assay [4]) was 1.56 µg/mL each time. The Hemolytic activity in the assay listed under Mus musculus [5] was determined as 23%.
On to `CCCCCCCCCCCCC[C@@H]1CC(=O)N[C@@H]([C@@H](C)O)C(=O)N[C@H](C)C(=O)N[C@@H](Cc2ccc(O)c(NC(=O)CCN)c2)C(=O)N[C@@H](C(C)C)C(=O)N2C[C@H](O)C[C@H]2C(=O)N[C@@H]([C@@H](C)O)C(=O)N[C@@H]([C@@H](C)O)C(=O)N2CC[C@H](O)[C@H]2C(=O)N[C@@H]([C@H](O)CC(N)=O)C(=O)NCC(=O)N[C@@H]([C@@H](C)O)C(=O)N[C@@H](CCCN)C(=O)O1`, for which the MIC against Candida tropicalis is 1.56 µg/mL (≈ 0.963 µM); with Candida tropicalis (setting [8]) it was 1.56 µg/mL (≈ 0.963 µM); in the assay with Candida albicans [1], 0.78 µg/mL (≈ 0.482 µM); with Candida albicans [2] it was 1.56 µg/mL (≈ 0.963 µM); with Candida parapsilosis, 0.78 µg/mL (≈ 0.482 µM); in [4], 0.78 µg/mL (≈ 0.482 µM). The Hemolytic activity in the assay listed under Mus musculus [5] came to 49%.
For the molecule `CCCCCCCCCCCCC[C@H](CC(=O)N[C@@H](C(=O)N[C@H](C)C(=O)N[C@@H](Cc1ccc(O)cc1)C(=O)N[C@H](C(=O)N1C[C@H](O)C[C@H]1C(=O)N[C@@H](C(=O)N[C@H](C(=O)N1CC[C@H](O)[C@H]1C(=O)N[C@H](C(=O)NCC(=O)N[C@@H](C(N)=O)[C@@H](C)O)[C@H](O)CC(N)=O)[C@@H](C)O)[C@@H](C)O)C(C)C)[C@@H](C)O)OC(=O)[C@@H](C)CCCNC(C)=O`, the MIC against Candida tropicalis was found to be 1.56 µg/mL (≈ 0.98 µM); with Candida tropicalis (setting [8]), 1.56 µg/mL (≈ 0.98 µM); in the assay with Candida albicans [1], 0.39 µg/mL (≈ 0.245 µM); in the assay on Candida albicans [2], 0.78 µg/mL (≈ 0.49 µM); in the assay with Candida parapsilosis, 1.56 µg/mL (≈ 0.98 µM); in assay [4] it was 0.78 µg/mL (≈ 0.49 µM). For the same molecule, the Hemolytic activity in the assay listed under Mus musculus [5] came out at 5%.
